Test results reported in ChEMBL document CHEMBL1255410, “Activity of the investigational fluoroquinolone finafloxacin against ciprofloxacin-sensitive and -resistant Acinetobacter baumannii isolates” (2010).

Columns and labels:
Format in all cases: functional
Acinetobacter baumannii [1] = test: Antimicrobial activity against Acinetobacter baumannii isolate 4 at pH 7.2
Outline: (§1)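 Agar dilution MIC on Mueller-Hinton agar. For the acidic condition, HCl was added to bring the agar to pH 5.8 before pouring the antibiotic plates, and the pH was checked after the agar set. The standard condition was pH 7.2. Both drugs' plates were made the same day from fresh medium, and MICs were read at the same time.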

Acinetobacter baumannii [2] = test: Antimicrobial activity against Acinetobacter baumannii isolate 7 at pH 7.2
Outline: (§2)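 Agar dilution MIC on Mueller-Hinton agar under standard conditions (pH 7.2). Antibiotic-containing plates were made the same day from freshly prepared medium. Agar pH was checked after solidifying. Both fluoroquinolones were tested simultaneously against A. baumannii isolates with characterized gyrA/parC genes. MICs are in μg/ml.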

Acinetobacter baumannii [3] = test: Antimicrobial activity against Acinetobacter baumannii isolate 13 at pH 7.2
Outline: (§3)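 MIC by agar dilution on Mueller-Hinton agar under standard conditions (pH 7.2), against isolates with characterized gyrA/parC genes. Agar pH was checked after solidifying. Plates for both drugs were prepared the same day from freshly made media, and MICs were determined simultaneously with the pH 5.8 set.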

Acinetobacter baumannii [4] = test: Antimicrobial activity against Acinetobacter baumannii isolate 15 at pH 7.2; outline: as §3
Acinetobacter baumannii [5] = test: Antimicrobial activity against Acinetobacter baumannii isolate 16 at pH 7.2; outline: as §3
Acinetobacter baumannii [6] = test: Antimicrobial activity against Acinetobacter baumannii isolate 24 harboring GyrA Ser83-Leu mutation at pH 7.2; outline: as §3
Acinetobacter baumannii [7] = test: Antimicrobial activity against Acinetobacter baumannii isolate 30 harboring GyrA Ser83-Leu mutation at pH 7.2; outline: as §3
Acinetobacter baumannii [8] = test: Antimicrobial activity against Acinetobacter baumannii isolate 38 harboring GyrA Ser83-Leu mutation at pH 7.2; outline: as §1
Acinetobacter baumannii [9] = test: Antimicrobial activity against Acinetobacter baumannii isolate 40 harboring GyrA Ser83-Leu mutation at pH 7.2; outline: as §1
Acinetobacter baumannii [10] = test: Antimicrobial activity against Acinetobacter baumannii isolate 42 harboring GyrA Ser83-Leu mutation at pH 7.2; outline: as §1
Acinetobacter baumannii [11] = test: Antimicrobial activity against Acinetobacter baumannii isolate 43 harboring GyrA Ser83-Leu mutation at pH 7.2; outline: as §1
Acinetobacter baumannii [12] = test: Antimicrobial activity against Acinetobacter baumannii isolate 44 harboring GyrA Ser83-Leu and ParC Glu84-Lys mutation at pH 7.2; outline: as §1
Acinetobacter baumannii [13] = test: Antimicrobial activity against Acinetobacter baumannii isolate 50 harboring GyrA Ser83-Leu and ParC Ser80-Leu mutation at pH 7.2; outline: as §1
Acinetobacter baumannii [14] = test: Antimicrobial activity against Acinetobacter baumannii isolate 51 harboring GyrA Ser83-Leu and ParC Ser80-Leu mutation at pH 7.2; outline: as §1
Acinetobacter baumannii [15] = test: Antimicrobial activity against Acinetobacter baumannii isolate 54 harboring GyrA Ser83-Leu and ParC Ser80-Leu mutation at pH 7.2; outline: as §1
Acinetobacter baumannii [16] = test: Antimicrobial activity against Acinetobacter baumannii isolate 56 harboring GyrA Ser83-Leu and ParC Ser80-Leu mutation at pH 7.2; outline: as §2
Acinetobacter baumannii [17] = test: Antimicrobial activity against Acinetobacter baumannii isolate 57 harboring GyrA Ser83-Leu and ParC Ser80-Phe mutation at pH 7.2; outline: as §2
Acinetobacter baumannii [18] = test: Antimicrobial activity against Acinetobacter baumannii isolate 58 harboring GyrA Ser83-Leu and ParC Ser80-Leu mutation at pH 7.2; outline: as §2
Acinetobacter baumannii [19] = test: Antimicrobial activity against Acinetobacter baumannii isolate 61 harboring GyrA Ser83-Leu and ParC Ser80-Leu mutation at pH 7.2; outline: as §2
Acinetobacter baumannii [20] = test: Antimicrobial activity against Acinetobacter baumannii isolate 4 at pH 5.8
Outline: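 Agar dilution MIC on Mueller-Hinton agar acidified with HCl before pouring antibiotic plates; agar pH checked after setting. Isolate has characterized gyrA/parC genes. Plates made the same day from fresh medium, and both drugs tested at the same time. Read-out: MIC (μg/ml).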

Acinetobacter baumannii [21] = test: Antimicrobial activity against Acinetobacter baumannii isolate 5 at pH 5.8; outline: as §1
Acinetobacter baumannii [22] = test: Antimicrobial activity against Acinetobacter baumannii isolate 17 at pH 5.8
Outline: (§4)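 MIC by agar dilution on Mueller-Hinton agar acidified to pH 5.8 with HCl before antibiotic-containing plates were poured. Agar pH was rechecked once the agar had solidified. Isolates had characterized gyrA/parC genes. Plates for both drugs were made the same day from fresh media, and MICs were read in parallel with the standard-pH set.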

Acinetobacter baumannii [23] = test: Antimicrobial activity against Acinetobacter baumannii isolate 22 harboring GyrA Ser83-Leu mutation at pH 5.8; outline: as §4
Acinetobacter baumannii [24] = test: Antimicrobial activity against Acinetobacter baumannii isolate 23 harboring GyrA Glu87-Gly mutation at pH 5.8; outline: as §4
Acinetobacter baumannii [25] = test: Antimicrobial activity against Acinetobacter baumannii isolate 32 harboring GyrA Ser83-Leu mutation at pH 5.8; outline: as §1
Acinetobacter baumannii [26] = test: Antimicrobial activity against Acinetobacter baumannii isolate 34 harboring GyrA Ser83-Leu mutation at pH 5.8; outline: as §1
Acinetobacter baumannii [27] = test: Antimicrobial activity against Acinetobacter baumannii isolate 35 harboring GyrA Ser83-Leu mutation at pH 5.8; outline: as §1
Acinetobacter baumannii [28] = test: Antimicrobial activity against Acinetobacter baumannii isolate 38 harboring GyrA Ser83-Leu mutation at pH 5.8; outline: as §1
Acinetobacter baumannii [29] = test: Antimicrobial activity against Acinetobacter baumannii isolate 39 harboring GyrA Ser83-Leu mutation at pH 5.8; outline: as §1
Acinetobacter baumannii [30] = test: Antimicrobial activity against Acinetobacter baumannii isolate 43 harboring GyrA Ser83-Leu mutation at pH 5.8; outline: as §1
Acinetobacter baumannii [31] = test: Antimicrobial activity against Acinetobacter baumannii isolate 49 harboring GyrA Ser83-Leu and ParC Ser80-Leu mutation at pH 5.8; outline: as §1
Acinetobacter baumannii [32] = test: Antimicrobial activity against Acinetobacter baumannii isolate 51 harboring GyrA Ser83-Leu and ParC Ser80-Leu mutation at pH 5.8; outline: as §1
Acinetobacter baumannii [33] = test: Antimicrobial activity against Acinetobacter baumannii isolate 53 harboring GyrA Ser83-Leu and ParC Ser80-Leu mutation at pH 5.8; outline: as §1
Acinetobacter baumannii [34] = test: Antimicrobial activity against Acinetobacter baumannii isolate 54 harboring GyrA Ser83-Leu and ParC Ser80-Leu mutation at pH 5.8; outline: as §1
Acinetobacter baumannii [35] = test: Antimicrobial activity against Acinetobacter baumannii isolate 55 harboring GyrA Ser83-Leu and ParC Ser80-Leu mutation at pH 5.8; outline: as §1
Acinetobacter baumannii [36] = test: Antimicrobial activity against Acinetobacter baumannii isolate 56 harboring GyrA Ser83-Leu and ParC Ser80-Leu mutation at pH 5.8
Outline: (§5)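 Agar dilution MIC on Mueller-Hinton agar acidified to pH 5.8 with HCl before the antibiotic-containing plates were poured. Agar pH was checked after solidifying. Plates were made the same day from fresh medium. Both fluoroquinolones were tested simultaneously against A. baumannii isolates with characterized gyrA/parC genes. MICs are in μg/ml.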

Acinetobacter baumannii [37] = test: Antimicrobial activity against Acinetobacter baumannii isolate 64 harboring GyrA Ser83-Leu and ParC Ser80-Leu mutation at pH 5.8; outline: as §5
Acinetobacter baumannii [38] = test: Antimicrobial activity against Acinetobacter baumannii isolate 65 harboring GyrA Ser83-Leu and ParC Ser80-Leu mutation at pH 5.8; outline: as §5
Acinetobacter baumannii [39] = test: Antimicrobial activity against Acinetobacter baumannii isolate 66 harboring GyrA Ser83-Leu mutation at pH 5.8; outline: as §5

Measured: MIC

N#Cc1c(N2C[C@@H]3NCCO[C@H]3C2)c(F)cc2c(=O)c(C(=O)O)cn(C3CC3)c12 [FINAFLOXACIN]
4 µg/mL: Acinetobacter baumannii [34] | Acinetobacter baumannii [35] | Acinetobacter baumannii [36] | Acinetobacter baumannii [37]
1 µg/mL: Acinetobacter baumannii [3] | Acinetobacter baumannii [4] | Acinetobacter baumannii [5] | Acinetobacter baumannii [23] | Acinetobacter baumannii [24] | Acinetobacter baumannii [25]
0.06 µg/mL: Acinetobacter baumannii [21]
0.25 µg/mL: Acinetobacter baumannii [1] | Acinetobacter baumannii [2]
0.03 µg/mL: Acinetobacter baumannii [20]
2 µg/mL: Acinetobacter baumannii [26] | Acinetobacter baumannii [27] | Acinetobacter baumannii [28] | Acinetobacter baumannii [29] | Acinetobacter baumannii [30] | Acinetobacter baumannii [31] | Acinetobacter baumannii [32] | Acinetobacter baumannii [33] | Acinetobacter baumannii [39]
8 µg/mL: Acinetobacter baumannii [7] | Acinetobacter baumannii [38]
0.12 µg/mL: Acinetobacter baumannii [22]
32 µg/mL: Acinetobacter baumannii [14] | Acinetobacter baumannii [15] | Acinetobacter baumannii [16] | Acinetobacter baumannii [17]
16 µg/mL: Acinetobacter baumannii [6] | Acinetobacter baumannii [8] | Acinetobacter baumannii [9] | Acinetobacter baumannii [10] | Acinetobacter baumannii [11] | Acinetobacter baumannii [12] | Acinetobacter baumannii [13]
64 µg/mL: Acinetobacter baumannii [18] | Acinetobacter baumannii [19]
